Series [1] in a line: Dissociation constant (pKa) (determined in 30% EtOH/water). In kind it is physicochemical.
A short description of series [2]: Solubility (buffer pH 7.4). Type of series: physicochemical. Particulars: read-out: S. In outline:
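Solubility in 50 mM phosphate buffer, pH 7.4.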

Series [3] in a line: Partition coefficient (pH 7.4). Particulars: octanol/water. In kind it is ADME. In outline: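 1-Octanol/phosphate buffer partition at pH 7.4 and 0.1 ionic strength. The compound was equilibrated between the phases and the concentration in each phase was measured by UV spectrophotometry.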
For series [4], the species on record is Oryctolagus cuniculus. Kind of series: Maximum fall in IOP after 50 uL dose of 0.5% concentration in alpha-CT rabbit model. Type of series: functional. In outline: (§1)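 Alpha-chymotrypsinized rabbit model of ocular hypertension. Single 50-µL bilateral instillation of a 0.5% (w/v) solution in 0.5% aqueous (hydroxyethyl)cellulose vehicle. Read-out is the fall in IOP.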

The subject of series [5] is Oryctolagus cuniculus. Kind of series: Tested in vivo for the IOP (intraocular pressure) recovery after 50 uL dose of 2% concentration in albino rabbits. In kind it is functional, Eye. An outline of the steps:
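Conscious albino rabbits. Aqueous humor production was assessed indirectly by IOP recovery rate. A single bilateral 50-µL instillation of 2% (w/v) in 0.5% aqueous (hydroxyethyl)cellulose vehicle was given. Results are percent change from control, tested by Dunnett's two-tailed test (P<0.05).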

The species entered for series [6] is Oryctolagus cuniculus. As to the kind of experiment: Maximum fall in IOP after 50 microL dose of 0.5% concentration in alpha-CT rabbit model. Type of series: functional. In outline:
as §1

Series [7] has as its target Carbonic anhydrase 2 (Homo sapiens, UniProt P00918). Kind of series: Inhibitory activity against human carbonic anhydrase II using pH stat assay. In kind it is functional. The note with it: read-out: I50.

The structures appear in SMILES notation. Values after ≈ are worked out from the molar mass of the structure shown.

What is called pKa is the negative logarithm of the acid dissociation constant. A lower pKa goes with a stronger acid or weaker base. In the case of `CC(=O)OCCCCCc1ccc(S(N)(=O)=O)cc1`, the pKa in series [1] amounted to 10.3. In addition, the solubility in series [2] came to 1200 µg/mL (≈ 4.21 mM). The compound further came in with a D in series [3] of 73. In series [4], the “Max fall in IOP” value is reported as -6.4 mmHg. In series [5], the Change from control is recorded as -33%.
Turning to `CC(=O)OCCCc1ccc(S(N)(=O)=O)cc1`, the pKa in series [1] came to 10.2. In addition, the “Max fall in IOP” value in series [6] is -4.5 mmHg. Moreover, in series [2], the solubility turned out to be 1600 µg/mL (≈ 6.22 mM). In series [3], this compound yielded a D of 9.6. For the same compound, the Change from control in series [5] was -18%.
Consider `NS(=O)(=O)c1cc2c(s1)S(=O)(=O)CCC2O` (centres undefined), for which the pKa in series [1] is 8.2. Moreover, the “Max fall in IOP” value in series [4] is reported as -6.9 mmHg. Further, the Change from control in series [5] is recorded as -40%.
`NS(=O)(=O)c1ccc(S(=O)(=O)CCO)cc1`: in series [1], the pKa was 9.38. Also, in series [2], the solubility was determined as 6600 µg/mL (≈ 24.9 mM). The compound also returned a D in series [3] of 0.14. The “Max fall in IOP” value in series [4] is recorded as -10.8 mmHg. In series [7], the IC50 came to 24 nM. The Change from control in series [5] is reported as -41%.

(Values after ChEMBL document CHEMBL1125912, “Topically active carbonic anhydrase inhibitors. 4. [(Hydroxyalkyl)sulfonyl]benzene and [(hydroxyalkyl)sulfonyl]thiophenesulfonamides” (J Med Chem, 1991).)
